# This is a sample that favours compounds with a hit; in the whole collection about 1.8% have one here.
# NR2E3 ag-1: NR2E3 (human) agonism; Q9Y5X4; GST-NR2E3/biotin-RetCOR TR-FRET, 1536-well; inhibition of corepressor binding, % at 4.78 µM; 0.12% of 320,000 active;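 active = percent inhibition above the cutoff of mean plus 3 SD of all tested compounds, set per screening campaign, cut at about 20% in these data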
#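 Material: NR2E3–RetCOR corepressor complex / Incubation: Compound–protein incubation for 5 h at 4 °C / Dosing: compound at 4.8 µM, single dose / Detection: time-resolved FRET / Benchmarks: high control biotin, low control 0.6% DMSO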
# 697 NFkB inh: lowers PMA/ionomycin-induced NF-kB signal in 697 B cells | 697 B-cell NF-kB luciferase reporter, 16 h | inhibition, % at 4 µM | 0.33% of 330,000 active | AID 435022; in the data active = inhibition above about 35%
# NR2E3 ag-2: agonists of human NR2E3 nuclear receptor; Q9Y5X4; CHO-S Gal4-NCOR/VP16-NR2E3 two-hybrid, luciferase; inhibition of corepressor binding, % at 3.98 µM; 0.35% of 360,000 active;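 active = inhibition above the mean of all tested compounds plus 3 SD, cut at about 70% in these data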;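 note: higher means lower luciferase signal from less NR2E3 corepressor binding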
# Gli-Sufu block: antagonists of Gli-Sufu signaling. 0.74% of 340,000 active. AID 588413. inhibition, % at 5 µM. Sufu-KO-LIGHT fibroblasts, Gli luciferase reporter luminescence;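 active = inhibition above about 55%, limit read from the data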
# GalR3 antag: blocks the human galanin receptor 3; O60755; HEK293 GalR3-CNG cAMP membrane potential fluorescence; galR3 body fused to GalR1 C-terminus; inhibition, % at 3 µM; 0.44% of 360,000 active; AID 651719;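 active = inhibition above the screen-wide average plus 3 SD, cut at about 13% in these data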;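 note: forskolin and galanin both at EC90 stimulate the cells; cAMP rise reported by CNG channel membrane potential dye signal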
# Target sequence (O60755 1-299 limits assumed): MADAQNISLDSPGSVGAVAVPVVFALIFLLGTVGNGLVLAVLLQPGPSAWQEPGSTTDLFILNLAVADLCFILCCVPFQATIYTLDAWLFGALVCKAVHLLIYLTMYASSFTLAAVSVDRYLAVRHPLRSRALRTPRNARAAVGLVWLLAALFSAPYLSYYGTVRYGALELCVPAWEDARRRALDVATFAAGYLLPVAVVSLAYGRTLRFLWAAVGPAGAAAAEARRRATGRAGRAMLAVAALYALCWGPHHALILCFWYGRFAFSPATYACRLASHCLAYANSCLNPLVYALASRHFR
# Jurkat NFkB inh: lowers PMA/ionomycin-induced NF-kB signal in Jurkat cells. PMA/ionomycin-induced NF-kB luciferase reporter, luminescence. inhibition, % at 4 µM. 0.53% of 330,000 active; in the data active = inhibition above about 50%
# Jurkat NFkB conf: lowers PMA/ionomycin-induced NF-kB signal in Jurkat cells; shares compounds with Jurkat NFkB inh; Jurkat NF-kB luciferase, 16 h; inhibition, % at 4 µM; 27% of 2,700 active;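 active = inhibition reaching about 45% at 4 µM in either replicate, limit read from the data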
# 697 NFkB conf: lowers PMA/ionomycin-induced NF-kB signal in 697 B cells. shares compounds with 697 NFkB inh. 697 B-cell NF-kB luciferase, 16 h. inhibition, % at 4 µM. 35% of 2,000 active; in the data active = inhibition mostly above about 28%, no sharp cut-off; inactive = mostly below about 22%
# Gli-Sufu confirm: Gli-SUFU antagonism confirmation, single concentration; shares compounds with Gli-Sufu block; Sufu-KO-LIGHT cells, Gli luciferase reporter, luminescence; inhibition, % at 5 µM; 40% of 2,500 active; AID 602428;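 active = mean inhibition at 5 µM reaching about 45%, limit read from the data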
# Gli cytotox: counter-screen for Gli-SUFU antagonists: cytotoxicity; shares compounds with Gli-Sufu block; Sufu-KO-LIGHT cells cytotoxicity, ATP luminescence; cytotoxicity, % at 5 µM; 32% of 2,500 active; AID 651994;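 active = mean cytotoxicity at 5 µM above about 25%, limit read from the data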;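 note: cells exposed to compound overnight for roughly 16 to 18 hours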
# Wnt3a cs: counter-screen for Gli-SUFU antagonists: Wnt3a reporter inhibition; 20% of 2,500 active; Wnt-LIGHT cells, Wnt3a-driven luciferase reporter, luminescence; shares compounds with Gli-Sufu block; inhibition, % at 6.25 µM;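 active = mean inhibition above about 25%, limit read from the data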
# NR2E3 ag confirm: NR2E3 agonism confirmed in two-hybrid assay; 51% of 2,300 active; shares compounds with NR2E3 ag-2; CHO-S mammalian two-hybrid NR2E3-NCOR, luciferase luminescence; inhibition, % at 3.98 µM;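 active = average inhibition above a cutoff equal to the mean inhibition of all tested compounds plus one SD, cut at about 70% in these data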
# GAL4-VP16 luc: counter-screen for NR2E3 agonists: GAL4-VP16 reporter inhibitors. shares compounds with NR2E3 ag-2. CHO-S GAL4-VP16 luciferase reporter, luminescence. inhibition, % at 3.98 µM. 29% of 2,300 active;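 active = mean inhibition above a cutoff equal to the average over all tested compounds plus one standard deviation, cut at about 70% in these data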;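 note: luciferase from a UAS reporter driven by GAL4-VP16 transactivation; higher means less reporter light so more repression of VP16 activity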
# GalR3 conf: confirmation of human galanin receptor 3 antagonists; shares compounds with GalR3 antag; HEK293 GalR3 CNG cAMP biosensor, membrane potential fluorescence; galR3 fused to GalR1 carboxy tail; challenged with forskolin and galanin at EC90; inhibition, % at 3 µM; 59% of 1,600 active;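 active = inhibition above the primary screen's cutoff, the mean inhibition of all screened compounds plus 3 SD, cut at about 13% in these data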
# CNG parental: counter-screen for GalR3 antagonists: nonspecific agonists in parental HEK-CNG cells; AID 652268; HEK293-CNG parental cells, cAMP membrane potential fluorescence; normalised: DMSO wells 0%, forskolin wells 100%; activation, % at 3 µM; shares compounds with GalR3 antag; 10% of 1,600 active; in the data active = activation above about 1.3%
# A number is an active result; 0 = inactive; - = no result given.
SMILES,NR2E3 ag-1,697 NFkB inh,NR2E3 ag-2,Gli-Sufu block,GalR3 antag,Jurkat NFkB inh,Jurkat NFkB conf,NR2E3 ag confirm,GAL4-VP16 luc,others
CCOc1cc(CNCCc2ccc(S(N)(=O)=O)cc2)ccc1OCc1ccc(Cl)cc1,0,0,0,0,0,54.1,0,0,0,
Cc1cc(NC(=O)CCc2c[nH]c3ccccc23)ccc1Oc1cccnc1,-,-,-,-,0,-,-,-,-,
O=C(OCCOCCN=C1NS(=O)(=O)c2ccccc21)c1ccc(F)cc1,0,0,0,0,0,0,-,-,-,
Cc1ccc([C@@H]2CC=C(C(=O)O)[C@H](c3ccc(Br)cc3)N2S(=O)(=O)c2ccc(C)cc2)cc1,-,0,0,0,0,0,-,0,0,
CCOc1ccc(S(=O)(=O)N2CCC(C(=O)N3CCN(c4ccccc4F)CC3)CC2)cc1C,0,0,0,0,0,0,-,0,0,
CCCCc1ccc(-c2ccc(C)cc2O)nc1,0,0,0,0,0,0,0,-,-,697 NFkB conf=0
C=CCCN1[C@@H](Cc2ccccc2)COc2ccccc2S1(=O)=O,-,-,-,-,0,-,-,-,-,
Cc1ccc(S(=O)(=O)/N=C2\C=C(Nc3ccc(O)cc3)C(=O)c3ccccc32)cc1,-,0,101.8,94.4,-,64.3,99.3,99.9,99.3,
Cc1ccc(-c2csc(NC(=O)C3CCN(S(=O)(=O)c4cccs4)CC3)n2)cc1,0,62.4,0,0,100.9,63.0,73.3,-,-,697 NFkB conf=67.2;GalR3 conf=104.4;CNG parental=0
CCOc1ccc(C(=O)Nc2cc(C)c3c(=O)oc4ccccc4c3n2)cc1,0,0,0,0,0,0,-,-,-,
O=C(Nc1nc2ccccc2[nH]1)c1ccc(OC(F)F)cc1,0,0,0,0,0,0,0,-,-,697 NFkB conf=0
COc1ccc(C(C(=O)NC2CCCCC2)N(C(=O)CCl)c2ccc(Cl)cc2)cc1 (configuration not stated),0,92.4,0,84.8,-,75.9,0,-,-,697 NFkB conf=19.2;Gli-Sufu confirm=0;Gli cytotox=27.8;Wnt3a cs=0
OCCCNc1cc(-c2ccnc(Nc3cccc(Cl)c3)n2)ccn1,0,85.3,99.4,75.0,0,98.6,99.9,100.0,95.0,697 NFkB conf=90.8
CC[n+]1c(/C=C/N(C)c2ccccc2)oc2ccccc21,0,0,0,85.2,0,59.6,53.8,-,-,Gli-Sufu confirm=87.0;Gli cytotox=42.3;Wnt3a cs=33.0

# Compound activity deposited in PubChem by several laboratories.
